Published values from different studies.
Protocols differ between the studies behind these lines.
Read-out: cell growth or viability

With `CS(=O)(=O)CCNCc1ccc(-c2ccc3ncnc(Nc4ccc(OCc5cccc(F)c5)c(Cl)c4)c3c2)o1` the IC50 was 54.4 nM (HCC1419; ATP luminescence).
For `Cc1cccc(N=C2C(=O)N(Cc3ccc(Br)cc3)c3ccccc32)c1`, the IC50 was 26000 nM (L02; MTT; 48 h).
With `COc1cccc2c1C(=O)c1c(O)c3c(c(O)c1C2=O)C[C@@](O)(C(=O)CO)C[C@@H]3O[C@H]1C[C@H](N)[C@H](O)[C@H](C)O1` the IC50 was 120 nM (CAL-51; ATP luminescence; 72 h).
`O=C1C(=Nc2ccccc2I)c2ccccc2N1Cc1cccc(Cl)c1` has an IC50 of 19100 nM (L02; MTT; 48 h).
`C=C1C[C@@]23CC[C@H]4[C@@](C)(CCC[C@@]4(C)C(=O)O)[C@@H]2CC[C@@H]1C3` has an IC50 of 116000 nM (MOLT-3; XTT; 75 h).
With `CCc1ccc(N=C2C(=O)N(Cc3ccccc3)c3ccccc32)cc1` the IC50 was 86700 nM (L02; MTT; 48 h).
The IC50 of `COC[C@H](NC(=O)c1ccn(S(C)(=O)=O)c1)C(=O)Nc1nc(-c2cccc(N3C[C@@H](C)O[C@@H](C)C3)n2)cs1` is reported as 45.1 nM (NCI-H1944; ATP luminescence; 7 days).
The IC50 of `O=C1C(=Nc2ccc(Cl)cc2)c2ccccc2N1Cc1cccc(Cl)c1` is reported as 32000 nM (L02; MTT; 48 h).
For `O=C(NO)c1ccc(Cn2cnc3c(Nc4ccc(F)c(Cl)c4)ncnc32)cc1`, the IC50 was 2020 nM (NALM-6; MTT; 72 h).
For `O=C(CCc1ccc(Cl)cc1)N1C(=O)C(=Nc2ccc(Cl)cc2Br)c2ccccc21`, the IC50 was > 100000 nM (L02; MTT; 48 h).
For `C(=N\Nc1cc(N/N=C/c2cccc3cccnc23)ncn1)/c1cccc2cccnc12`, the IC50 was 31600 nM (L02; MTT; 48 h).
For `COc1cc([C@@H]2c3cc4c(cc3[C@@H](O[C@@H]3O[C@@H]5CO[C@@H](C)O[C@H]5[C@H](O)[C@H]3O)[C@H]3COC(=O)[C@H]23)OCO4)cc(OC)c1O`, the IC50 was 78 nM (MOLT-3; XTT; 75 h).
For `COc1ccc(Nc2ncnc3c2ncn3Cc2ccc(C(=O)NO)cc2)cc1`, the IC50 was 2010 nM (NALM-6; MTT; 72 h).
The IC50 of `Cc1ncsc1-c1ccc(CNC(=O)[C@@H]2C[C@@H](O)CN2C(=O)[C@@H](NC(=O)C2(F)CC2)C(C)(C)C)c(OCCOc2ccc(CN3CCN(c4cc(-c5ccccc5O)nnc4N)CC3)cc2)c1` is reported as 168 nM (NCI-H1944; ATP luminescence; 7 days).
The IC50 of `COc1c(Cl)cccc1Nc1c(-c2ccncc2OC[C@@H]2COCCO2)[nH]c2c1C(=O)NCC2` is reported as 6.4 nM (HCC1419; ATP luminescence).
With `C(=N\Nc1cc(N/N=C/c2ccc3ccccc3n2)nc(-c2ccccc2)n1)/c1ccc2ccccc2n1` the IC50 was > 100000 nM (L02; MTT; 48 h).
With `O=C(NO)c1ccc(Cn2cnc3c(Nc4ccc(Cl)cc4)ncnc32)cc1` the IC50 was 410 nM (NALM-6; MTT; 72 h).
`C=CCN1C(=O)C(=Nc2cccc(C)c2)c2ccccc21` has an IC50 of 14100 nM (L02; MTT; 48 h).
With `CC(C)(C)c1cnc(CSc2cnc(NC(=O)C3CCN(C(=O)CCCCCCCN4Cc5cc6c(cc5C4)C(=O)N(C4CCC(=O)NC4=O)C6=O)CC3)s2)o1` (stereo not drawn) the IC50 was 23.4 nM (NALM-6; MTT).
`CN1C(=O)C(=O)c2cc3c(c4c2c1cc1ccccc14)OCO3` gave an IC50 of 20400 nM (MOLT-3; XTT; 75 h).
The IC50 of `O=C1C(=Nc2ccc(Cl)cc2)c2ccccc2N1Cc1ccc(Br)cc1` is reported as > 100000 nM (L02; MTT; 48 h).
`O=C(NO)c1ccc(Cn2cnc3c(Nc4ccc(Br)cc4F)ncnc32)cc1` gave an IC50 of 2120 nM (NALM-6; MTT; 72 h).
With `Cc1nc(Nc2ncc(C(=O)Nc3c(C)cccc3Cl)s2)cc(N2CC[C@H](O)C2)n1` the IC50 was > 10000 nM (REH; ATP luminescence; 72 h).
`COc1cc([C@@H]2c3cc4c(cc3[C@@H](O[C@@H]3O[C@@H]5CO[C@@H](C)O[C@H]5[C@H](O)[C@H]3O)[C@H]3COC(=O)[C@H]23)OCO4)cc(OC)c1O` gave an IC50 of 61 nM (MOLT-3; XTT).
